High-throughput results (PubChem BioAssay)
The entries come from a sample that favours hits as a whole.
IDH1 R132H inh = inhibitors of human IDH1 R132H. O75874. IDH1 R132H reductase, diaphorase/resazurin fluorescence, 60 min. inhibition, % at 10 µM. 70,000 compounds, 0.18% hits. AID 624101; in the data active = inhibition above about 34%; inconclusive = no clear call, values can overlap the other calls; inactive = below about 11%;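 note: 0% = DMSO and 100% = no enzyme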
KDM4C inh = inhibitors of human demethylase GASC-1 KDM4C; inhibition, % at 12.5 µM; 96,000 compounds, 0.15% hits; Q9H3R0; GST-KDM4C 2-372, H3K9me3 peptide, LANCE TR-FRET;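 active = mean replicate inhibition above about 25%, with at least 55% of replicates also reaching it, limit read from the data, passing the limit was not always enough; inconclusive = only one of those two conditions met; inactive = neither condition met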
Target sequence (Q9H3R0 2-372 limits assumed): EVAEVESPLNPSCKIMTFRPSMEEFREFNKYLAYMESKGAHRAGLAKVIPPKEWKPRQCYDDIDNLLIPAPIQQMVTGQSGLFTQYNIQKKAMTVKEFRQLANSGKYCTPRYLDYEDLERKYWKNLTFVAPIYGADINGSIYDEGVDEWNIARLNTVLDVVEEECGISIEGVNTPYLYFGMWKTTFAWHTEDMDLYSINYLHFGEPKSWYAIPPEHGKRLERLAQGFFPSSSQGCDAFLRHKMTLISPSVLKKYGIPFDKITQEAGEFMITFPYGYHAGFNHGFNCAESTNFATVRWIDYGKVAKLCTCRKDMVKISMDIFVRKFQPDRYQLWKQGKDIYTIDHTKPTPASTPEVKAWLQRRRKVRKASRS
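reagent = H3K9me3 peptide substrate, Fe(II), 2-oxoglutarate | system = GST-tagged GASC-1 (JMJD2C) catalytic fragment, aa 2-372 | amount = enzyme final amount 10 nM | read-out = Fall in 671/618 emission ratio as inhibition | medium = HEPES buffer, pH 7.5, plus ascorbate | schedule = 30 min reaction, 60 min detection, RT | measured by = LANCE TR-FRET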
T cruzi growth-1 = T. cruzi proliferation inhibition; T. cruzi beta-gal in NIH3T3, GalScreen luminescence, 90 h; inhibition, % at 8.34 µM; 77,000 compounds, 5.9% hits;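 active = mean inhibition above about 93%, with at least 55% of replicates each passing it, limit read from the data, passing the limit was not always enough; inconclusive = only one of those two conditions holds; inactive = neither condition holds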
T cruzi growth-2 = blocks T. cruzi growth in NIH3T3 host cells | shares compounds with T cruzi growth-1 | T. cruzi beta-gal in NIH3T3, GalScreen luminescence, 90 h | inhibition, % at 8.35 µM | 5,600 compounds, 72% hits | AID 651739;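 active = mean replicate inhibition above about 95% and at least 55% of replicates individually reaching it, limit read from the data; inconclusive = only one of the two criteria is met; inactive = neither criterion is met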
T cruzi growth-3 = inhibitors of T. cruzi proliferation. inhibition, % at 2.09 µM. T. cruzi beta-gal in NIH3T3, GalScreen luminescence, 90 h. 5,600 compounds, 21% hits. shares compounds with T cruzi growth-1. AID 651740;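 active = mean inhibition above about 95%, with at least 55% of replicates also reaching it, limit read from the data; inconclusive = meets just one of the two conditions; inactive = meets neither condition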;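 note: plate controls were neutral control median for no effect and positive control median for full effect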
3T3 cytotox = NIH/3T3 (mouse) viability loss; shares compounds with T cruzi growth-1; NIH/3T3 viability, CellTiter-Glo ATP luminescence, 90 h; cytotoxicity (signal decrease), % at 8.35 µM; 5,600 compounds, 14% hits;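 active = mean signal decrease across replicates above about 35% based on untreated-well scatter, with enough replicates individually passing, limit read from the data; inconclusive = no rule stated though some were filed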;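 note: 0% = median of neutral control wells and 100% = median of positive control wells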
NIH3T3 tox 2 = NIH/3T3 (mouse) viability loss | NIH/3T3 viability, CellTiter-Glo ATP luminescence, 90 h | inhibition, % at 24.9 µM | shares compounds with T cruzi growth-1 | AID 651744 | 5,600 compounds, 56% hits;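 active = mean loss of cell viability signal at or above a set limit, and enough replicates individually reaching it; inconclusive = meets only the mean limit or only the replicate share; inactive = meets neither condition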;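 note: 0% = median of neutral control wells and 100% = median of positive control wells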
Active calls of the source: *; u = inconclusive; x = not tested or not shown.

SMILES | IDH1 R132H inh | KDM4C inh | T cruzi growth-1 | T cruzi growth-2 | T cruzi growth-3 | 3T3 cytotox | NIH3T3 tox 2
O=S(=O)(c1ccccc1)N1CCCCN2[C@H](C1)[C@H](c1ccc(C#CC3CCCC3)cc1)[C@@H]2CO | x | 11 | 93 | x | x | x | x
O=C(C1CCC1)N1CC2(C1)[C@@H](c1ccccc1)[C@@H](CO)N2C(=O)c1ccccn1 | x | 5 | x | x | x | x | x
C[C@@H](NC(=O)N(C)C[C@H]1OCc2ccccc2-c2c(n(C)c3ccccc23)C(=O)N([C@@H](C)CO)C[C@@H]1C)c1ccccc1 | x | 3 | 18 | x | x | x | x
Cc1ccc(-c2ccc3c(c2)O[C@H](CN(C)C(=O)C2CCCCC2)[C@H](C)CN([C@H](C)CO)S3(=O)=O)cc1 | x | -2 | 121* | 96* | u | 29 | 105*
C[C@H](CO)N1C[C@H](C)[C@@H](CN(C)C(=O)Nc2ccc(F)cc2)Oc2ccc(NS(=O)(=O)c3ccccc3)cc2C1=O | 2 | -1 | 5 | x | x | x | x
O=C(Nc1cccc(F)c1)N1CCCCN2[C@H](C1)[C@H](c1ccc(-c3ccccc3F)cc1)[C@@H]2CO | x | 0 | 110* | 112* | 94 | 11 | 33*
COc1ccccc1C#Cc1ccc2c(c1)[C@H]1[C@H](CCN1C(=O)c1ccncc1)[C@H](CO)N2 | x | x | 66 | x | x | x | x
COc1ccc2c3c([nH]c2c1)[C@@H](CO)N(C(=O)c1cnccn1)CC31CCN(S(C)(=O)=O)CC1 | x | 1 | x | x | x | x | x
COc1ccc(CN(C)C[C@@H]2OCCCC[C@@H](C)Oc3ccc(NS(=O)(=O)c4ccc(Cl)cc4)cc3C(=O)N([C@@H](C)CO)C[C@@H]2C)cc1 | 2 | 0 | u | u | 58 | 30 | 107*
O=C(/C=C/c1ccc(OCCCCc2ccccc2)cc1)NO | 0 | x | x | x | x | x | x
COc1ccc(CN(C)C[C@H]2OCCCC[C@@H](C)Oc3ccc(NC(=O)Nc4ccccc4)cc3C(=O)N([C@@H](C)CO)C[C@@H]2C)cc1 | x | -2 | 93 | x | x | x | x
COC(=O)c1ccccc1NC(=O)c1ccc(Cl)c(S(=O)(=O)Nc2ccc(C)cc2C)c1 | 1 | x | x | x | x | x | x
O=S(=O)(c1ccc(F)cc1)N1CCCCN2[C@H](CO)[C@H](c3ccc(C#CC4CCCC4)cc3)[C@H]2C1 | x | x | 84 | x | x | x | x
Cc1ccc(S(=O)(=O)N2CC[C@@H]3[C@@H](CO)Nc4ccc(C#Cc5ccccc5F)cc4[C@@H]32)cc1 | x | -1 | 102* | 97* | 102* | 31 | 10
C[C@@H]1CN([C@H](C)CO)C(=O)c2cc(C#Cc3ccncc3)cnc2O[C@@H]1CN(C)Cc1ccncc1 | x | 2 | x | x | x | x | x
CC(C)CC#Cc1ccc([C@@H]2[C@H]3CN(C(=O)Nc4ccccc4)CCCCN3[C@H]2CO)cc1 | x | -1 | 48 | x | x | x | x
COc1ccc(S(=O)(=O)Nc2ccc3c(c2)C(=O)N([C@H](C)CO)C[C@@H](C)[C@@H](CN(C)S(=O)(=O)c2cccs2)OCCCC[C@H](C)O3)cc1 | -12 | 0 | 100* | 90 | 15 | -23 | -17
Cc1ccc(S(=O)(=O)N(C)C[C@H]2OCCCC[C@H](C)Oc3ccc(NS(=O)(=O)c4ccc(F)cc4)cc3C(=O)N([C@H](C)CO)C[C@@H]2C)cc1 | -1 | 0 | 103 | x | x | x | x
COc1cccc(C(=O)Nc2ccc3c(c2)C(=O)N(C)[C@H]2CC[C@@H](CC(=O)NCc4ccc(F)cc4)O[C@H]2CO3)c1 | x | 1 | 97* | 105* | 16 | 51* | 50*
CCCN1[C@@H]2c3ccc(-c4ccccc4OC)c(=O)n3C[C@@H]2[C@@H](CO)[C@@H]1C(=O)Nc1nccs1 | x | 1 | 72 | x | x | x | x
C/C=C/c1cnc2c(c1)C(=O)N([C@@H](C)CO)C[C@H](C)[C@H](CN(C)Cc1ccccc1F)O2 | 0 | -2 | x | x | x | x | x
C[C@@H]1CN([C@H](C)CO)C(=O)c2cc(NC(=O)NC3CCCCC3)ccc2O[C@H]1CN(C)C | x | 2 | 65 | x | x | x | x
C[C@@H]1CN([C@@H](C)CO)C(=O)c2cc(NC(=O)c3ccccc3)ccc2O[C@@H](C)CCCCO[C@H]1CN(C)Cc1ccncc1 | x | 1 | 101* | 109* | 32 | 14 | 17
OC[C@H]1[C@H](c2ccc(C#Cc3ccccc3F)cc2)[C@H]2CN(CC3CCOCC3)CCCCN21 | x | -1 | 66 | x | x | x | x
CO[C@@H]1CN(C)C(=O)c2cc(NC(=O)C3CCCC3)ccc2OC[C@H](C)N(CC2CC2)C[C@H]1C | 0 | 0 | x | x | x | x | x
CC=Cc1ccc2n(c1=O)C[C@H]1[C@H](CO)[C@@H](C(=O)Nc3ccc(-c4ccccc4)cc3)N(CCC)[C@@H]21 (mixture of isomers) | x | -1 | 112* | 92 | 85 | 24 | 104*
